Data reported in ChEMBL document CHEMBL1132870, “Solid-phase parallel synthesis of azarene pyrrolidinones as factor Xa inhibitors” (Bioorg Med Chem Lett, 2000).

Columns and labels:
[1] = biological target: T1, Coagulation factor X (Oryctolagus cuniculus) (UniProt O19045); assay: Compound was tested for its inhibitory activity against Coagulation factor X at a concentration of 0.1 uM
T1 sequence (whole entry): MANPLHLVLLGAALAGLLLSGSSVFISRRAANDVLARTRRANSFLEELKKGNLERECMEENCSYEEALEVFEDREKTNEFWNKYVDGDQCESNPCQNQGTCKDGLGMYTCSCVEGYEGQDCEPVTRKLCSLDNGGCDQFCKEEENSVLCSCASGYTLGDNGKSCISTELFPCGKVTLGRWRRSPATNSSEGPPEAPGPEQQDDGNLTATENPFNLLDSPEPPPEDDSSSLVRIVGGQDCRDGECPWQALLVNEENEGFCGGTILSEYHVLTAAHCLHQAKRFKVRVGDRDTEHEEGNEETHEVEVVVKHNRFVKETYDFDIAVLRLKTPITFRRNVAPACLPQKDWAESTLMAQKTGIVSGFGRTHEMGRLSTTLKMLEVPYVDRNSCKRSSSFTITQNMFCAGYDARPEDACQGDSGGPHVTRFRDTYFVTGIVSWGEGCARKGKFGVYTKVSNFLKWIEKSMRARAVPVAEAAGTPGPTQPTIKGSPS

[2] = biological target: T1, Coagulation factor X (Oryctolagus cuniculus); assay: Inhibitory activity against coagulation factor X at a concentration of 1 uM
Method in brief: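 Triplicate screen. DMSO stocks were diluted to 1 µM final inhibitor in 0.05 M Tris, 0.15 M NaCl, 0.1% PEG-8000, pH 7.5. Incubated 30 min at rt with 1 nM fXa, then 200 µM Spectrozyme chromogenic substrate added. Initial rates read at 405 nm over 5 min in kinetic mode; % inhibition reported.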

[3] = biological target: T1, Coagulation factor X (Oryctolagus cuniculus); assay: Compound was tested for its inhibitory activity against Coagulation factor X at a concentration of 0.5 uM
[4] = biological target: T1, Coagulation factor X (Oryctolagus cuniculus); assay: Compound was tested for its inhibitory activity against Coagulation factor X at a concentration of 0.4 uM
[5] = biological target: T1, Coagulation factor X (Oryctolagus cuniculus); assay: Compound was tested for its inhibitory activity against Coagulation factor X at a concentration of 0.7 uM
[6] = biological target: T1, Coagulation factor X (Oryctolagus cuniculus); assay: Compound was tested for its inhibitory activity against Coagulation factor X at a concentration of 0.3 uM
[7] = biological target: T1, Coagulation factor X (Oryctolagus cuniculus); assay: Compound was tested for its inhibitory activity against Coagulation factor X at a concentration of 0.2 uM

| Structure (SMILES) | inhibition [2] | other results |
| --- | --- | --- |
| O=C1[C@@H](NS(=O)(=O)c2ccc(-c3ccc(Cl)s3)s2)CCN1Cc1cc2c[nH]ccc-2n1 | – | inhibition [1]: 62% |
| O=C1[C@@H](NS(=O)(=O)c2cc3nc(Cl)ccc3s2)CCN1Cc1cc2c[nH]ccc-2n1 | 58% | – |
| CC(C)(C)c1ccc(S(=O)(=O)N[C@H]2CCN(Cc3cc4c[nH]ccc-4n3)C2=O)cc1 | 14% | – |
| O=C1[C@@H](NS(=O)(=O)c2ccc(-c3ccncc3)s2)CCN1Cc1cc2[nH]cccc-2n1 | 35% | – |
| Cc1c(S(=O)(=O)N[C@H]2CCN(CCNc3ccncc3)C2=O)sc2cc(Cl)ccc12 | – | inhibition [3]: 47% |
| O=C1[C@@H](NS(=O)(=O)c2cc3ccnc(Cl)c3s2)CCN1Cc1cc2cc[nH]cc-2n1 | – | inhibition [3]: 48% |
| O=C1[C@@H](NS(=O)(=O)c2ccc(-c3ccncc3)s2)CCN1Cc1cc2c[nH]ccc-2n1 | 21% | – |
| CC(C)(C)c1ccc(S(=O)(=O)N[C@H]2CCN(CCNc3ccncc3)C2=O)cc1 | 14% | – |
| O=C1[C@@H](NS(=O)(=O)c2ccc(-c3ccncc3)s2)CCN1CCNc1ccncc1 | 41% | – |
| O=C1[C@@H](NS(=O)(=O)c2cc3ccc(Cl)nc3s2)CCN1Cc1cc2[nH]cccc-2n1 | 23% | – |
| O=C1[C@@H](NS(=O)(=O)c2ccc(-c3ccon3)s2)CCN1Cc1cc2[nH]cccc-2n1 | 31% | – |
| O=C1[C@@H](NS(=O)(=O)c2nc3cc(Cl)ccc3[nH]2)CCN1Cc1cc2[nH]cccc-2n1 | 14% | – |
| O=C1[C@@H](NS(=O)(=O)c2cc3ccc(Cl)nc3s2)CCN1Cc1cc2c[nH]ccc-2n1 | 51% | – |
| O=C1[C@@H](NS(=O)(=O)c2ccc(-c3ccccn3)s2)CCN1Cc1cc2[nH]cccc-2n1 | 8% | – |
| O=C1[C@@H](NS(=O)(=O)c2cc3nc(Cl)ccc3s2)CCN1CCNc1ccncc1 | – | inhibition [4]: 50% |
| O=C1[C@@H](NS(=O)(=O)c2ccc(-c3ccc(Cl)s3)s2)CCN1CCNc1ccncc1 | – | inhibition [1]: 77% |
| O=C1[C@@H](NS(=O)(=O)c2cc3cccnc3s2)CCN1CCNc1ccncc1 | 23% | – |
| O=C1[C@@H](NS(=O)(=O)c2cc3ccc(Cl)nc3s2)CCN1Cc1cc2cc[nH]cc-2n1 | 50% | – |
| Cc1c(S(=O)(=O)N[C@H]2CCN(Cc3cc4[nH]cccc-4n3)C2=O)sc2ccc(Cl)cc12 | 40% | – |
| CC(C)(C)c1ccc(S(=O)(=O)N[C@H]2CCN(Cc3cc4[nH]cccc-4n3)C2=O)cc1 | 22% | – |
| O=C1[C@@H](NS(=O)(=O)c2nc3cc(Cl)ccc3[nH]2)CCN1Cc1cc2c[nH]ccc-2n1 | 31% | – |
| O=C1[C@@H](NS(=O)(=O)c2cc3cccnc3s2)CCN1Cc1cc2cc[nH]cc-2n1 | – | inhibition [3]: 43% |

| Structure (SMILES) | inhibition [2] | other results |
| --- | --- | --- |
| O=C1[C@@H](NS(=O)(=O)c2cc3ccnc(Cl)c3s2)CCN1Cc1cc2c[nH]ccc-2n1 | 25% | – |
| O=C1[C@@H](NS(=O)(=O)c2cc3ccc(Cl)cc3s2)CCN1CCNc1ccncc1 | – | inhibition [1]: 57% |
| O=C1[C@@H](NS(=O)(=O)c2cc3ncccc3s2)CCN1CCNc1ccncc1 | – | inhibition [5]: 50% |
| O=C1[C@@H](NS(=O)(=O)c2cc3nc(Cl)ccc3s2)CCN1Cc1cc2[nH]cccc-2n1 | – | inhibition [3]: 48% |
| O=C1[C@@H](NS(=O)(=O)c2ccc(-c3ccccn3)s2)CCN1CCNc1ccncc1 | 18% | – |
| O=C1[C@@H](NS(=O)(=O)c2ccc(-c3ccc(Cl)s3)s2)CCN1Cc1cc2cc[nH]cc-2n1 | – | inhibition [6]: 53% |
| O=C1[C@@H](NS(=O)(=O)c2nc3cc(Cl)ccc3[nH]2)CCN1CCNc1ccncc1 | 29% | – |
| CC(C)(C)c1ccc(S(=O)(=O)N[C@H]2CCN(Cc3cc4cc[nH]cc-4n3)C2=O)cc1 | 57% | – |
| O=C1[C@@H](NS(=O)(=O)c2cc3cccnc3s2)CCN1Cc1cc2[nH]cccc-2n1 | 44% | – |
| O=C1[C@@H](NS(=O)(=O)c2cc3ccc(Cl)cc3s2)CCN1Cc1cc2cc[nH]cc-2n1 | – | inhibition [1]: 50% |
| O=C1[C@@H](NS(=O)(=O)c2nc3cc(Cl)ccc3[nH]2)CCN1Cc1cc2cc[nH]cc-2n1 | 21% | – |
| O=C1[C@@H](NS(=O)(=O)c2ccc(-c3ccon3)s2)CCN1CCNc1ccncc1 | 22% | – |
| O=C1[C@@H](NS(=O)(=O)c2cc3c(Cl)nccc3s2)CCN1Cc1cc2[nH]cccc-2n1 | – | inhibition [3]: 50% |
| O=C1[C@@H](NS(=O)(=O)c2cc3ncccc3s2)CCN1Cc1cc2[nH]cccc-2n1 | – | inhibition [6]: 58% |
| O=C1[C@@H](NS(=O)(=O)c2cc3c(Cl)nccc3s2)CCN1Cc1cc2c[nH]ccc-2n1 | 35% | – |
| O=C1[C@@H](NS(=O)(=O)c2cc3ncccc3s2)CCN1Cc1cc2cc[nH]cc-2n1 | – | inhibition [1]: 52% |
| O=C1[C@@H](NS(=O)(=O)c2ccc(-c3ccon3)s2)CCN1Cc1cc2cc[nH]cc-2n1 | 49% | – |
| O=C1[C@@H](NS(=O)(=O)c2cc3ccnc(Cl)c3s2)CCN1CCNc1ccncc1 | 23% | – |
| O=C1[C@@H](NS(=O)(=O)c2cc3ccc(Cl)cc3s2)CCN1Cc1cc2[nH]cccc-2n1 | – | inhibition [3]: 64% |
| O=C1[C@@H](NS(=O)(=O)c2cc3ccc(Cl)cc3s2)CCN1Cc1cc2c[nH]ccc-2n1 | – | inhibition [3]: 53% |
| O=C1[C@@H](NS(=O)(=O)c2cc3ccc(Cl)nc3s2)CCN1CCNc1ccncc1 | – | inhibition [1]: 53% |
| O=C1[C@@H](NS(=O)(=O)c2cc3c(Cl)nccc3s2)CCN1Cc1cc2cc[nH]cc-2n1 | – | inhibition [7]: 52% |

Continued, in another order:

| inhibition [2] | Structure (SMILES) | other results |
| --- | --- | --- |
| 50% | O=C1[C@@H](NS(=O)(=O)c2ccc(-c3ccncc3)s2)CCN1Cc1cc2cc[nH]cc-2n1 | – |
| 17% | O=C1[C@@H](NS(=O)(=O)c2ccc(-c3ccon3)s2)CCN1Cc1cc2c[nH]ccc-2n1 | – |
| 17% | O=C1[C@@H](NS(=O)(=O)c2ccc(-c3ccccn3)s2)CCN1Cc1cc2cc[nH]cc-2n1 | – |
| 42% | O=C1[C@@H](NS(=O)(=O)c2ccc(-c3ccc(Cl)s3)s2)CCN1Cc1cc2[nH]cccc-2n1 | – |
| 11% | O=C1[C@@H](NS(=O)(=O)c2ccc(-c3ccccn3)s2)CCN1Cc1cc2c[nH]ccc-2n1 | – |
| 45% | O=C1[C@@H](NS(=O)(=O)c2cc3ccnc(Cl)c3s2)CCN1Cc1cc2[nH]cccc-2n1 | – |
| 37% | Cc1c(S(=O)(=O)N[C@H]2CCN(Cc3cc4c[nH]ccc-4n3)C2=O)sc2ccc(Cl)cc12 | – |
| 39% | O=C1[C@@H](NS(=O)(=O)c2cc3c(Cl)nccc3s2)CCN1CCNc1ccncc1 | – |
| 61% | O=C1[C@@H](NS(=O)(=O)c2cc3ncccc3s2)CCN1Cc1cc2c[nH]ccc-2n1 | – |
| 18% | O=C1[C@@H](NS(=O)(=O)c2cc3cccnc3s2)CCN1Cc1cc2c[nH]ccc-2n1 | – |
